Experimental data published in ChEMBL document CHEMBL3785029, “Synthesis and Characterization of Fatty Acid Conjugates of Niacin and Salicylic Acid” (J Med Chem, 2016).

Columns and labels:
HepG2 = assay: Inhibition of ApoB secretion in human HepG2 cells after 16 hrs by ELISA; format: functional, cell-based
Plasma [1] = assay: Metabolic stability in mouse plasma at 5 uM up to 2 hrs by LC-MS-MS analysis; format: ADME, cell-free
Procedure, shortened: (§1)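 Plasma from each species diluted to 50% with 0.05 M PBS pH 7.4 and prewarmed to 37 °C; compound added at 5 µM final (from DMSO stock diluted in MeOH); triplicate incubations at 37 °C, sampled at 0, 30, 60, 120 min, quenched with acetonitrile containing internal standard, centrifuged, analysed by LC/MS/MS.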

Rattus norvegicus [2] = assay: AUClast in Sprague-Dawley rat assessed as nicotinuric acid at 100 mg/kg, po administered as single dose measured up to 6 hrs post dose by LC/MS/MS analysis; format: ADME, organism-based; parameters: dose 100 mg/kg, time < 6 hr, route oral; settings: in vivo
Procedure, shortened: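 Single oral dose to Sprague Dawley rats; plasma collected at 0.25, 0.5, 1, 2, 4 and 6 hr; analytes in plasma quantified by LC/MS/MS.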

Rattus norvegicus [3] = assay: Cmax in jugular vein cannulated Sprague-Dawley rat assessed nicotinuric acid at 30 mg/kg, po measured up to 140 mins; format: ADME, organism-based; parameters: dose 30 mg/kg, route oral; settings: in vivo
Procedure, shortened: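 Sprague Dawley rats surgically fitted with indwelling jugular vein and portal vein cannulas; oral dosing, then serial blood draws from both portal and jugular veins at 10, 20, 40 min and 1, 2, 4, 6 hr post dose; plasma analysed for parent and metabolites by LC/MS/MS.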

[4] = Drug uptake in Sprague-Dawley rat intestine at 300 mg/kg, qd administered through oral gavage for 7 days measured 2 hrs post last dose by LC/MS/MS analysis; format: ADME, organism-based; settings: read-out: Drug uptake
[5] = target: T1, Sterol regulatory element-binding protein 2 (Homo sapiens) (UniProt Q12772); assay: Inhibition of SREBP2 in human HepG2 cells assessed as downregulation of PCSK9 mRNA expression by RT-PCR analysis; format: cell-based
T1 sequence (whole entry): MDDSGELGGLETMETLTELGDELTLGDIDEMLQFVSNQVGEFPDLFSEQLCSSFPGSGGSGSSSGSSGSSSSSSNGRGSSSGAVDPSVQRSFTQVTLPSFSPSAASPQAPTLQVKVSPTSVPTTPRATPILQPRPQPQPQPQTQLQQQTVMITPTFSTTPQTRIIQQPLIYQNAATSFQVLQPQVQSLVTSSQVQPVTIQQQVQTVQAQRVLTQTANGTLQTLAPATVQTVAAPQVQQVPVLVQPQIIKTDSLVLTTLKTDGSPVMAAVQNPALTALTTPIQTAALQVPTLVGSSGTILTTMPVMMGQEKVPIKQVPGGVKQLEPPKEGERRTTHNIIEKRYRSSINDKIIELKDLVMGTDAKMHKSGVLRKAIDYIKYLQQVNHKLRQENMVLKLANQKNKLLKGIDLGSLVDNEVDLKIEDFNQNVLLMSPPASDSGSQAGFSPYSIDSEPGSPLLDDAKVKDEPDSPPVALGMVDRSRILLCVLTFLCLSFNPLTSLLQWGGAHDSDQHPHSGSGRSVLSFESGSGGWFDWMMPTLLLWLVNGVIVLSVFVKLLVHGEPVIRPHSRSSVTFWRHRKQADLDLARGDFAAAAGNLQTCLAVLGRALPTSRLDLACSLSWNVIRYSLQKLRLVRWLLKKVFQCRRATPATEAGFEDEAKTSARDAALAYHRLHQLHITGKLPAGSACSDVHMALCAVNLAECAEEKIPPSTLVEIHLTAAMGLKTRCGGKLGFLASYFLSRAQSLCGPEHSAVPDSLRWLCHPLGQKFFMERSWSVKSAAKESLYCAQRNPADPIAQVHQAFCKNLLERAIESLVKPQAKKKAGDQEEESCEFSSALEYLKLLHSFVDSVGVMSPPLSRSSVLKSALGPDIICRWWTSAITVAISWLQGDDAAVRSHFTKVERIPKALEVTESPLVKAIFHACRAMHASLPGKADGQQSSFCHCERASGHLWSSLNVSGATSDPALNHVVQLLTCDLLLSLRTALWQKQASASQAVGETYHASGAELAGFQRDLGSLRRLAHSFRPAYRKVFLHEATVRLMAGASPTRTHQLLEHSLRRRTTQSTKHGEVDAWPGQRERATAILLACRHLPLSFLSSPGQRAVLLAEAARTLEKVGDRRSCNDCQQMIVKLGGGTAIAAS

Intestine = assay: Drug metabolism in Sprague-Dawley rat intestine assessed as nicotinuric acid formation at 300 mg/kg, qd administered through oral gavage for 7 days measured 2 hrs post last dose by LC/MS/MS analysis; format: ADME, organism-based; settings: in vivo
Plasma [6] = assay: Metabolic stability in human plasma at 5 uM up to 2 hrs by LC-MS-MS analysis; format: ADME, cell-free; procedure, shortened: as §1
[7] = Drug uptake in Sprague-Dawley rat epididymal fat at 300 mg/kg, po administered for 14 days followed by 7 day washout cycle measured on day 21; format: ADME, organism-based, Epididymal fat pad; settings: in vivo
Brain = assay: Drug uptake in Sprague-Dawley rat brain at 300 mg/kg, po administered for 14 days followed by 7 day washout cycle measured on day 21; format: ADME, organism-based; settings: in vivo
Rattus norvegicus [8] = assay: AUClast in Sprague-Dawley rat assessed as salicyluric acid at 300 mg/kg, po measured up to 24 hrs post dose; format: ADME, organism-based; parameters: time < 24 hr, dose 300 mg/kg, route oral; settings: in vivo
Procedure, shortened: (§2)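 Single oral dose of 300 mg/kg to Sprague Dawley rats. Plasma collected at 0, 0.5, 1, 2, 4, 8 and 24 hr. Analytes were the parent, the salicylate-linker and linker-DHA metabolites, salicylic acid and salicyluric acid; Cmax and AUClast derived.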

[9] = Drug metabolism in Sprague-Dawley rat epididymal fat assessed as salicyluric acid formation at 300 mg/kg, po administered for 14 days followed by 7 day washout cycle measured on day 21; format: ADME, organism-based, Epididymal fat pad; settings: in vivo
Rattus norvegicus [10] = assay: Cmax in Sprague-Dawley rat assessed as salicylate-linker metabolite N-(2-aminoethyl)-2-hydroxy-benzamide at 300 mg/kg, po measured up to 24 hrs post dose; format: ADME, organism-based; parameters: dose 300 mg/kg, route oral; settings: in vivo; procedure, shortened: as §2
Muscle tissue [11] = assay: Drug metabolism in Sprague-Dawley rat muscle assessed as salicylic acid formation at 300 mg/kg, po administered for 14 days followed by 7 day washout cycle measured on day 21; format: ADME, organism-based; settings: in vivo
Rattus norvegicus [12] = assay: AUClast in Sprague-Dawley rat assessed as salicylate-linker metabolite N-(2-aminoethyl)-2-hydroxy-benzamide at 300 mg/kg, po measured up to 24 hrs post dose; format: ADME, organism-based; parameters: time < 24 hr, dose 300 mg/kg, route oral; settings: in vivo; procedure, shortened: as §2
Liver = assay: Drug metabolism in Sprague-Dawley rat liver assessed as salicylic acid formation at 300 mg/kg, po administered for 7 days measured 4 hrs post dose on day 7; format: ADME, organism-based; settings: in vivo
Procedure, shortened: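 Male Sprague Dawley rats, groups of 4, dosed orally at 300 mg/kg once daily for 14 days. Animals killed on days 1, 3, 7 and 14, with plasma, brain, epididymal fat, liver and muscle taken 4 hr after dosing. Parent, salicylic acid and salicyluric acid were measured.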

Muscle tissue [13] = assay: Drug metabolism in Sprague-Dawley rat muscle assessed as salicyluric acid formation at 300 mg/kg, po administered for 14 days followed by 7 day washout cycle measured on day 21; format: ADME, organism-based; settings: in vivo

Compound | inhibition (HepG2) | IC50 (HepG2; HepG2, 16 h) | Stability (Plasma [1]) | AUClast (Rattus norvegicus [2]) | Cmax (Rattus norvegicus [3]) | concentration at 2 h [4] | inhibition [5] | Drug metabolism (Intestine) | Stability (Plasma [6]) | Drug uptake [7] | Drug uptake (Brain) | AUClast (Rattus norvegicus [8]) | Drug metabolism [9] | Cmax (Rattus norvegicus [10]) | Drug metabolism (Muscle tissue [11]) | AUClast (Rattus norvegicus [12]) | Drug metabolism (Liver) | Drug metabolism (Muscle tissue [13])
CC/C=C\C/C=C\C/C=C\C/C=C\C/C=C\CCCC(=O)NCCNC(=O)c1cccnc1 | Dose-dependent effect | 27 µM | Stable | 3484 ng·h/mL | 135 ng/mL | 6750 ng/g | Dose-dependent effect | 1387 ng/g | Stable | – | – | – | – | – | – | – | – | –
CC/C=C\C/C=C\C/C=C\C/C=C\C/C=C\C/C=C\CCC(=O)NCCNC(=O)c1ccccc1O [EDASALONEXENT] | – | – | – | – | – | – | – | – | – | Not Active | Not Active | 2937 ng·h/mL | metabolite_notdetected | 484 ng/mL | metabolite_notdetected | 2611 ng·h/mL | 235.91 ng/g | metabolite_notdetected
